Measured values: ChEMBL document CHEMBL3861974, “Discovery of a Selective Aurora A Kinase Inhibitor by Virtual Screening” (J Med Chem, 2016)
Active and inactive are the calls of the source. No cut-off for these calls is given here.

Tests used:
Aurora kinase B [1] = biological target: T1, Aurora kinase B (Homo sapiens, UniProt Q96GD4); experiment: Binding affinity to human Aurora B kinase expressed in Escherichia coli BL21 cells incubated for 1 hr by active site directed binding competition assay
T1 sequence (Q96GD4 whole entry): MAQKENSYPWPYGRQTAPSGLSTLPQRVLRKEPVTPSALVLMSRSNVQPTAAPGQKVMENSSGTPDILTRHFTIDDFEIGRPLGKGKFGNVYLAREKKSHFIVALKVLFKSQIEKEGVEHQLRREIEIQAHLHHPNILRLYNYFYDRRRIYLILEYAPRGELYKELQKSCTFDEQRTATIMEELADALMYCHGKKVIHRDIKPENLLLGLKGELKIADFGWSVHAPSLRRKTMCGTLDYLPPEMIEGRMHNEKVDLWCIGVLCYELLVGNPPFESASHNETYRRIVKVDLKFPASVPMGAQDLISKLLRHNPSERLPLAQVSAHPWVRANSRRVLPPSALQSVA
Summary of the method: (§1)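 Kinome scan of 456 kinases using an active-site-directed binding competition assay, followed by determination of binding affinities (Kd). Aurora B in this scan was free enzyme without INCENP.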

Aurora kinase A [2] = biological target: T2, Aurora kinase A (Homo sapiens, UniProt O14965); experiment: Binding affinity to human Aurora A kinase expressed in Escherichia coli BL21 cells incubated for 1 hr by active site directed binding competition assay; summary of the method: as §1
T2 sequence (O14965 whole entry): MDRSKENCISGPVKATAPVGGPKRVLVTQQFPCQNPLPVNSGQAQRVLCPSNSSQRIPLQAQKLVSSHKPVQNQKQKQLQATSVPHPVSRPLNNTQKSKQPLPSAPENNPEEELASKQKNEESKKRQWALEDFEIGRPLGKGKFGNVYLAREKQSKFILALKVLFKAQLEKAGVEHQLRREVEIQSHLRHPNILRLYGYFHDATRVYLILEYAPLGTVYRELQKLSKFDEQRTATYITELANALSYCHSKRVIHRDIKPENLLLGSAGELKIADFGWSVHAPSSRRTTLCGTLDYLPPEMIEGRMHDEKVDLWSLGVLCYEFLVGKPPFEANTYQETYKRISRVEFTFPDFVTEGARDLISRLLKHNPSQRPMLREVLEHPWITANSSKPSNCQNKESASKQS

Aurora kinase A [3] = biological target: T2, Aurora kinase A; experiment: Inhibition of His-tagged human Aurora A kinase ([…] residues) expressed in Escherichia coli BL21 (DE3) Rosetta cells using biotinylated STK2 substrate incubated for 30 mins in presence of 2 uM TPX2 by HTRF assay
Summary of the method: (§2)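 Biochemical kinase inhibition was read by HTRF with 20 µM ATP. Aurora B was assayed as its complex with the activator INCENP. For Aurora A, IC50 curves were recorded at different TPX2 concentrations.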

HeLa Kyoto = experiment: Increase in mitotic index in human HeLa Kyoto cells incubated for 20 hrs; type: functional, cell-based
Summary of the method: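 HeLa Kyoto cells were incubated overnight with compound, and the fraction of mitotic cells was scored. The experiment was repeated twice; mean ± SD.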

[4] = biological target: Death-associated protein kinase 2 (Homo sapiens, UniProt Q9UIK4); experiment: Binding affinity to human DAPK2 expressed in Escherichia coli BL21 cells incubated for 1 hr by active site directed binding competition assay; summary of the method: as §1
Chain of Death-associated protein kinase 2 (Q9UIK4 whole entry): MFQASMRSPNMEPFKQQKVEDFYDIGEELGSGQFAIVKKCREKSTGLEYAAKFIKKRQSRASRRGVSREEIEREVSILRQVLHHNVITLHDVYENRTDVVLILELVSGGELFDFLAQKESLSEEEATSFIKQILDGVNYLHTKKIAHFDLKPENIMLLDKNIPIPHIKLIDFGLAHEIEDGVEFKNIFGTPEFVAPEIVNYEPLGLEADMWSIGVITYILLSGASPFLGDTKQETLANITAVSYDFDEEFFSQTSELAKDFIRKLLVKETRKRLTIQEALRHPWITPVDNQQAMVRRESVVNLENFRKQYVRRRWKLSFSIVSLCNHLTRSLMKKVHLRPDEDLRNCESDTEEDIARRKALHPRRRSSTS

Aurora kinase C = biological target: T3, Aurora kinase C (Homo sapiens, UniProt Q9UQB9); experiment: Binding affinity to human Aurora C kinase expressed in Escherichia coli BL21 cells incubated for 1 hr by active site directed binding competition assay; summary of the method: as §1
T3 sequence (Q9UQB9 whole entry): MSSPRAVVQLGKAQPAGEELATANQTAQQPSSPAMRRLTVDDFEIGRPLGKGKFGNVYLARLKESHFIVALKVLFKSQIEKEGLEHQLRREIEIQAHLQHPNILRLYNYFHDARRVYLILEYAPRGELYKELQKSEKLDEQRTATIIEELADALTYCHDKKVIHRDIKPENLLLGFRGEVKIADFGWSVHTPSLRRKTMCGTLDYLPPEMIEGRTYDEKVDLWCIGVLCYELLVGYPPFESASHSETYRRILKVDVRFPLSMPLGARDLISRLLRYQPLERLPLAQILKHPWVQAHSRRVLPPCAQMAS

Aurora kinase B [5] = biological target: T1, Aurora kinase B; experiment: Inhibition of Aurora B kinase in human HeLa Kyoto cells assessed as induction of accumulation of cells at 16N DNA contant incubated for 48 hrs at 10 uM by flow cytometry; type: cell-based
Summary of the method: (§3)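 Cells were treated for 48 h, stained with propidium iodide, and DNA content was analysed by flow cytometry. Cells with 8N and 16N DNA content were scored as a readout of defective cytokinesis.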

Aurora kinase A [6] = biological target: T2, Aurora kinase A; experiment: Inhibition of His-tagged human Aurora A kinase ([…] residues) expressed in Escherichia coli BL21 (DE3) Rosetta cells using biotinylated STK2 substrate incubated for 30 mins in presence of 0.002 uM TPX2 by HTRF assay; summary of the method: as §2
[7] = biological target: Aurora kinase B/Inner centromere protein (Homo sapiens, UniProt Q96GD4); experiment: Inhibition of Aurora-B/INCENP (unknown origin) using biotinylated STK2 substrate incubated for 30 mins by HTRF assay; type: protein-complex assay; summary of the method: as §2
Chain of Aurora kinase B/Inner centromere protein (Q96GD4 whole entry): as the sequence (Q96GD4 whole entry) above
Chain of Aurora kinase B/Inner centromere protein (Q9NQS7 whole entry, further chain): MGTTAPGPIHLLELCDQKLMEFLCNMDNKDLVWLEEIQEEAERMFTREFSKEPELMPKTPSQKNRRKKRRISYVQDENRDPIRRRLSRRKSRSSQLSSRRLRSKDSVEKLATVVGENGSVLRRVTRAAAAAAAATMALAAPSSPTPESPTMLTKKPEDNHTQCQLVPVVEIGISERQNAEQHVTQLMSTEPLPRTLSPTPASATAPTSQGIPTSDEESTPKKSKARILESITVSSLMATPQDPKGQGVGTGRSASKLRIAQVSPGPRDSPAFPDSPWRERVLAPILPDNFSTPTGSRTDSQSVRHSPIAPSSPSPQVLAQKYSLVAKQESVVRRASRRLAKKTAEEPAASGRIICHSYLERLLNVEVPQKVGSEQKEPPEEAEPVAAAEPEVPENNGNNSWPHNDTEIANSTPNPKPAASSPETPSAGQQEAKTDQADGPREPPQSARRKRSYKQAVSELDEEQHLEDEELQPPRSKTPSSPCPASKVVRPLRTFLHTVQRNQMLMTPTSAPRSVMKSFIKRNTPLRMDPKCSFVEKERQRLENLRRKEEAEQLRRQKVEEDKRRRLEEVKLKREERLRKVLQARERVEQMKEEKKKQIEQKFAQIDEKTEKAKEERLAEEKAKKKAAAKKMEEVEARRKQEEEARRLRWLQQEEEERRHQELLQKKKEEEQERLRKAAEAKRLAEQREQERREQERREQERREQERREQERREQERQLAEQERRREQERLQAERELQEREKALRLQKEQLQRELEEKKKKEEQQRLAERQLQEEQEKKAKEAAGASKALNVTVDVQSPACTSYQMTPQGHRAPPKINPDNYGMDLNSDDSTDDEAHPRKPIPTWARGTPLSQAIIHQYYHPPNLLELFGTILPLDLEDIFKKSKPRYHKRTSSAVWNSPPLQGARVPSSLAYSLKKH

Aurora kinase B [8] = biological target: T1, Aurora kinase B; experiment: Inhibition of Aurora B kinase in human HeLa Kyoto cells assessed as induction of accumulation of cells at 8N DNA contant incubated for 48 hrs at 10 uM by flow cytometry; type: cell-based; summary of the method: as §3
[9] = Glutathione reactivity at 30 uM assessed as retention time for GSH adduct formation after 24 hrs in presence of 5 mM GSH, pH 7.4 buffer at 37 degC by LC-MS method
Summary of the method: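 Test compound at 30 µM was incubated with 5 mM GSH in H2O/CH3CN (4:1) at 37 °C and followed by LC-MS over 24 h. The GSH adduct was identified by MS. Parent was quantified by integrating its 310 nm absorption peak against 9-methylcarbazole as internal control. Values are the average of two independent experiments.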

[10] = biological target: T4, Aurora kinase A (Homo sapiens) (UniProt O14965); experiment: Inhibition of Aurora A kinase localization at spindle microtubules in human HeLa Kyoto cells at 10 uM incubated for 20 hrs; type: cell-based
T4 sequence (whole entry): T2 sequence (O14965 whole entry)
Summary of the method: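 HeLa Kyoto cells were treated overnight, then immunostained for Aurora A and TPX2 with DNA counterstain. Aurora A at spindle microtubules versus centrosomes was assessed by fluorescence imaging.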

[11] = biological target: T4, Aurora kinase A (Homo sapiens); experiment: Binding affinity to His-tagged human Aurora A kinase ([…] residues) expressed in Escherichia coli BL21 (DE3) Rosetta cells assessed as reduction in Aurora A binding to TPX-labeled human TPX2 N-terminal domain (1 to 43 residues) at 125 uM incubated for 30 mins by microscale thermophoresis method
Aurora kinase A [12] = biological target: T2, Aurora kinase A; experiment: Inhibition of His-tagged human Aurora A kinase ([…] residues) expressed in Escherichia coli BL21 (DE3) Rosetta cells using biotinylated STK2 substrate incubated for 30 mins by HTRF assay
[13] = biological target: T4, Aurora kinase A (Homo sapiens); experiment: Inhibition of Aurora A kinase in human HeLa Kyoto cells assessed as induction of defective chromosome alignment during metaphase at 10 uM incubated for 20 hrs; type: cell-based
Summary of the method: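 HeLa Kyoto cells were treated overnight and stained for pThr288 Aurora A, α-tubulin and DNA. Cells with chromosomes not aligned on the metaphase plate were scored. Experiment repeated twice, SD. Rescue variant: cells transfected with GFP-Aurora A wild-type, Arg137Ala or Trp277Ala before treatment; only highest expressers analysed, ≥100 cells per condition.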

Kd (Aurora kinase B [1]): 10.1 nM
Kd (Aurora kinase A [2]): 5 nM
IC50 (Aurora kinase A [3]): 1400 nM
Kd (Aurora kinase C): 10.8 nM
inhibition (Aurora kinase B [5]): Active
IC50 (Aurora kinase A [6]): 1.7 nM
IC50 [7]: 150 nM
inhibition (Aurora kinase B [8]): Active
inhibition [10]: Active
Activity [11]: Active
IC50 (Aurora kinase A [12]): 2 nM
inhibition [13]: Active
Compound: CCc1ccc(/N=C2\S/C(=C\c3ccnc(Nc4ccc(C(=O)O)cn4)c3)C(=O)N2C)cc1
Activity (HeLa Kyoto): Dose-dependent effect
Kd [4]: 450 nM
Retention time [9]: 1.29 min
